From ChEMBL document CHEMBL1131232, “New azole antifungals. 3. Synthesis and antifungal activity of 3-substituted-4(3H)-quinazolinones” (J Med Chem, 1998)
Values after ≈ are worked out from the molar mass of the structure shown. Blank lines part the entries; values can stand above or below the compound they belong to.

Key:
[1] = In vitro antifungal activity against 6 filamentous fungi; type: functional; settings: read-out: MIC
In short: (§1)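 Agar dilution on Kimmig's agar with 0.5% glycerol, using ATCC strains or clinical isolates. Drug stocks were 800 μg/mL in 50% ethanol, tested as 2-fold dilutions from 80 to 0.03 μg/mL. Inocula were 10⁵ cfu/mL. […] Geometric means took >80 as 160 and ≤0.03 as 0.03.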

Candida albicans [2] = assay: (§2) In vivo antifungal activity against murine candidosis model after peroral administration with 2.5 mg/kg at various time intervals. (percent protection for 100% mortality with fluconazole-treated group.); type: functional; settings: route oral
In short: (§3)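 Groups of 10 male mice were infected iv with 0.2 mL of C. albicans at 2 to 8×10^7 cfu/mL. Drug was given orally as a suspension in 1% Tween + 0.2% carboxymethylcellulose at 1, 4 and 24 h post-infection; controls got vehicle only. Survival was scored on days 3, 5, 7 and 9. Read-out was % survival on the day all untreated controls died, or on the day all mice given fluconazole at the same dose died.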

Candida albicans [3] = assay: (§4) In vivo antifungal activity against murine candidosis model after peroral administration with 2.5 mg/kg at various time intervals. (percent protection for 100% mortality with untreated group); type: functional; settings: route oral; in short: as §3
[4] = In vitro for antifungal activity against 10 yeasts; type: functional; settings: read-out: MIC; in short: as §1
Mus musculus [5] = assay: In vivo antifungal activity against murine candidosis model after peroral administration with 0.5 mg/kg at various time intervals. (percent protection for 100% mortality with untreated group); type: functional; settings: route oral; in short: as §3
Mus musculus [6] = assay: In vivo antifungal activity against murine candidosis model after peroral administration with 0.5 mg/kg at various time intervals. (percent protection for 100% mortality with fluconazole-treated group.); type: functional; settings: route oral; in short: as §3
Mus musculus [7] = assay: as §2; type: functional; settings: route oral; in short: as §3
Mus musculus [8] = assay: as §4; type: functional; settings: route oral; in short: as §3
Candida albicans [9] = assay: In vivo antifungal activity against murine candidosis model after peroral administration with 1 mg/kg at various time intervals. (percent protection for 100% mortality with fluconazole-treated group.); type: functional; settings: route oral; in short: as §3
Mus musculus [10] = assay: In vivo antifungal activity against murine candidosis model after peroral administration with 0.5 mg/Kg at various time intervals. (percent protection for 100% mortality with untreated group); type: functional; in short: as §3
Candida albicans [11] = assay: In vivo antifungal activity against murine candidosis model after peroral administration with 1 mg/kg at various time intervals. (percent protection for 100% mortality with untreated group); type: functional; settings: route oral; in short: as §3
Candida albicans [12] = assay: The compound was tested in vitro for antifungal activity against Candida albicans.; type: functional; in short: as §1
[13] = Half-life in rats after iv administration; type: ADME, organism-based; settings: rat, in vivo
Candida albicans [14] = assay: Tested in vivo for anti-candida activity in mice model 1 (dose: 0.5 mg/kg, untreated group).; type: functional
Candida albicans [15] = assay: Tested in vivo for anti-candida activity in mice model 1 (dose:0.5 mg/kg, fluconazole-treated group); type: functional
Mus musculus [16] = assay: In vivo antifungal activity against murine candidosis model after peroral administration with 0.5 mg/Kg at various time intervals. (percent protection for 100% mortality with fluconazole-treated group.); type: functional; in short: as §3
Mus musculus [17] = assay: In vivo antifungal activity against murine candidosis model after peroral administration with 1 mg/Kg at various time intervals. (percent protection for 100% mortality with untreated group); type: functional; in short: as §3

SMILES: C[C@@H](n1cnc2cc(Cl)ccc2c1=O)[C@](O)(Cn1ccnc1)c1ccc(F)cc1F
MIC [1]: 28 µg/mL (≈ 65 µM)
Protection (Candida albicans [2]): 0%
Protection (Candida albicans [3]): 0%
MIC [4]: 2 µg/mL (≈ 4.64 µM)

SMILES: CCC(CC)n1ncn(-c2ccc(N3CCN(c4ccc5c(=O)n([C@H](C)[C@](O)(Cn6cncn6)c6ccc(F)cc6F)cnc5c4)CC3)cc2)c1=O
Protection (Mus musculus [5]): 20%
MIC [1]: > 80 µg/mL
Protection (Mus musculus [6]): 0%
MIC [4]: 2.3 µg/mL (≈ 3.24 µM)

SMILES: COc1cc2ncn([C@H](C)[C@](O)(Cn3cncn3)c3ccc(F)cc3F)c(=O)c2cc1OC
MIC [1]: 80 µg/mL (≈ 175 µM)
Protection (Candida albicans [2]): 0%
Protection (Candida albicans [3]): 0%
MIC [4]: 7.6 µg/mL (≈ 16.6 µM)

SMILES: C[C@H](n1cnc2cc(Cl)ccc2c1=O)[C@@](O)(Cn1cncn1)c1ccc(F)cc1F
MIC [1]: > 80 µg/mL
Protection (Mus musculus [7]): 0%
Protection (Mus musculus [8]): 0%
MIC [4]: 40 µg/mL (≈ 92.6 µM)

SMILES: C[C@@H](n1cnc2cc(F)ccc2c1=O)[C@](O)(Cn1cncn1)c1ccc(F)cc1F
MIC [1]: 2.5 µg/mL (≈ 6.02 µM)
Protection (Candida albicans [9]): 0%
Protection (Mus musculus [10]): 0%
Protection (Candida albicans [11]): 0%
MIC (Candida albicans [12]): < 0.03 µg/mL
half-life [13]: 84 min
MIC [4]: 0.9 µg/mL (≈ 2.17 µM)

MIC [1]: 8.9 µg/mL (≈ 16.4 µM)
MIC [4]: 2.6 µg/mL (≈ 4.79 µM)
SMILES: C[C@@H](n1ncn(-c2ccc(OCC(F)(F)C(F)F)cc2)c1=O)[C@](O)(Cn1cncn1)c1ccc(F)cc1F
Protection (Candida albicans [14]): 100%
Protection (Candida albicans [15]): 100%

MIC [1]: 22 µg/mL (≈ 50 µM)
MIC [4]: 4.6 µg/mL (≈ 10.4 µM)
SMILES: C[C@@H](NC(=O)c1ccc(C(F)(F)F)cc1)[C@](O)(Cn1cncn1)c1ccc(F)cc1F
Protection (Candida albicans [14]): 100%
Protection (Candida albicans [15]): 100%

SMILES: C[C@@H](n1cnc2cc(Cl)ccc2c1=O)[C@](O)(Cn1cncn1)c1ccccc1F
MIC [1]: 1.1 µg/mL (≈ 2.66 µM)
Protection (Candida albicans [2]): 0%
Protection (Candida albicans [3]): 20%
MIC [4]: 0.7 µg/mL (≈ 1.69 µM)

SMILES: C[C@@H](n1cnc2c(Cl)cccc2c1=O)[C@](O)(Cn1cncn1)c1ccc(F)cc1F
MIC [1]: 45 µg/mL (≈ 104 µM)
Protection (Candida albicans [2]): 0%
Protection (Candida albicans [3]): 0%
MIC [4]: 2.5 µg/mL (≈ 5.79 µM)

SMILES: COc1cccc2c(=O)n([C@H](C)[C@](O)(Cn3cncn3)c3ccc(F)cc3F)cnc12
MIC [1]: > 80 µg/mL
Protection (Candida albicans [2]): 0%
Protection (Candida albicans [3]): 0%
MIC [4]: 10 µg/mL (≈ 23.4 µM)

SMILES: C[C@@H](n1cnc2cc(Br)ccc2c1=O)[C@](O)(Cn1cncn1)c1ccc(F)cc1F
Protection (Mus musculus [16]): 0%
MIC [1]: 0.8 µg/mL (≈ 1.68 µM)
Protection (Candida albicans [9]): 0%
Protection (Candida albicans [11]): 30%
MIC (Candida albicans [12]): < 0.03 µg/mL
MIC [4]: 0.4 µg/mL (≈ 0.84 µM)

SMILES: C[C@@H](n1cnc2cc(N(C)C)ccc2c1=O)[C@](O)(Cn1cncn1)c1ccc(F)cc1F
MIC [1]: 71 µg/mL (≈ 161 µM)
Protection (Candida albicans [9]): 0%
Protection (Mus musculus [17]): 0%
MIC [4]: 1.3 µg/mL (≈ 2.95 µM)
